Data set [1] is described as follows: Volume of distribution in Sprague-Dawley rat at 30 mg/kg, iv administered as bolus injection measured under fasted conditions by LC-MS/MS analysis. It is filed as ADME, organism-based. More on the design: dose 30 mg/kg, route intravenous. The following applies: in vivo. In outline: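 Jugular-cannulated male Sprague-Dawley rats, 280–330 g, fasted overnight to 4 h post-dose. Single dose in 50 mM HEPES-buffered saline pH 7.4, by oral gavage or as tail-vein i.v. bolus. Blood into heparin/NEM tubes at 0–24 h. Plasma measured by LC-MS/MS; noncompartmental analysis; Tmax observed; Vd = dose/(AUCinf·λz).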

Data set [2] in a line: Phase 1 metabolic stability in human liver microsomes assessed as compound remaining at 10 uM measured for 1 hr by LC-MS/MS analysis in absence of cofactors. In kind it is ADME. The following applies: read-out: Stability. An outline of the steps:
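Cofactor-free controls were run for each microsomal incubation: 0.5 mg/ml liver microsomes with 10 µM compound, omitting cofactors, so that cofactor-independent degradation could be measured. Samples were taken up to 1 h, quenched with acetonitrile containing internal standard, and the percent remaining was determined by LC-MS/MS.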

Data set [3] can be described thus: Cmax in Sprague-Dawley rat sciatic nerve at 10 mg/kg/day, po administered measured per gm of tissue for 5 days by LC-MS/MS analysis. It is filed as ADME, organism-based. More on the design: dose 10 mg/kg/day, route oral. An outline of the steps:
(§1)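 Male Sprague-Dawley rats were dosed orally with 10 mg/kg/day, either once or daily for 5 days; n = 4 per group. Blood was taken by cardiac puncture and liver, kidney, brain and sciatic nerve were collected at 0–8 h post-dose. Tissues were homogenized in PBS containing NEM at equal volume per gram. NEM-derivatized analyte was extracted with methanol and quantified by LC-MS/MS (1–5000 ng/ml). Cmax is the observed value.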

Data set [4] in a line: AUC(0 to last) in Sprague-Dawley rat at 0.1 mg/kg, iv administered as bolus injection measured under fasted conditions by LC-MS/MS analysis. In kind it is ADME, organism-based. Particulars: plasma. More on the design: time 0 - last, dose 0.1 mg/kg, route intravenous. In outline: (§2)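 Male Sprague-Dawley rats (280–330 g), jugular vein cannulated, fasted overnight until 4 h post-dose. Single tail-vein bolus of 0.1, 1, 10 or 30 mg/kg in 50 mM HEPES buffered saline, pH 7.4. Blood drawn 0–24 h into heparin tubes containing NEM. Plasma quantified by LC-MS/MS after NEM derivatization. Noncompartmental analysis: AUClast by linear trapezoidal rule, Cl = dose/AUC0-∞. Mean ± S.D., n = 4–9.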

The nature of data set [5]: Clearance in Sprague-Dawley rat at 30 mg/kg, iv administered as bolus injection measured under fasted conditions by LC-MS/MS analysis. Particulars: in vivo. It is filed as ADME, organism-based. More on the design: dose 30 mg/kg, route intravenous. An outline of the steps: as §2
A short description of data set [6]: Tmax in cynomolgus monkey at 5 mg/kg, iv administered as bolus injection by LC-MS/MS analysis. In kind it is ADME, organism-based, Macaca fascicularis. More on the design: dose 5 mg/kg, route intravenous. Particulars: in vivo. An outline of the steps: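 Cynomolgus monkeys (n=3) dosed at 5 mg/kg nominal, TCEP-treated 50 mM HEPES solution, either as i.v. bolus (cephalic or saphenous vein) or orally. Arterial cannula blood into heparin/NEM tubes for up to 9 days. Plasma parent and homodisulfide measured by LC-MS/MS; Tmax observed.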

A short description of data set [7]: AUC(0 to infinity) in Sprague-Dawley rat at 10 mg/kg, iv by LC-MS/MS analysis. In kind it is ADME, organism-based. Particulars: plasma. More on the design: time infinity, dose 10 mg/kg, route intravenous. An outline of the steps:
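Male Sprague-Dawley rats dosed intravenously at 10 mg/kg (n = 6). Blood sampling extended to 7 days into heparin tubes containing NEM. Plasma assayed for parent and homodisulfide by LC-MS/MS, calibration range 1–5000 ng/ml. Noncompartmental analysis, t1/2 = 0.693/λz. Mean ± S.D.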

Data set [8] can be described thus: Tmax in Sprague-Dawley rat at 10 mg/kg, iv by LC-MS/MS analysis. It is filed as ADME, organism-based. More on the design: dose 10 mg/kg, route intravenous. Particulars: in vivo.
A short description of data set [9]: Half life in Sprague-Dawley rat at 30 mg/kg, iv administered as bolus injection measured under fasted conditions by LC-MS/MS analysis. More on the design: dose 30 mg/kg, route intravenous. It is filed as ADME, organism-based. The following applies: in vivo.
A short description of data set [10]: Phase 1 metabolic stability in rat liver microsomes assessed as compound remaining at 10 uM measured for 1 hr by LC-MS/MS analysis. It is filed as ADME. The following applies: read-out: Stability. In outline:
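Liver microsomes (0.5 mg/ml) were incubated with 10 µM compound (final) in 100 mM potassium phosphate, pH 7.4. An NADPH-regenerating system was present: 1.3 mM NADPH, 3.3 mM glucose 6-phosphate, 3.3 mM MgCl2, 0.4 U/ml G6PDH and 50 µM sodium citrate. Runs were in duplicate, with samples taken up to 1 h and quenched with acetonitrile containing internal standard. Loss of compound was followed by LC-MS/MS.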
A general note: Liver microsomes are a subcellular fraction often used to study metabolism.

A short description of data set [11]: Cmax in Sprague-Dawley rat sciatic nerve at 10 mg/kg, po administered as single dose measured per gm of tissue by LC-MS/MS analysis. In kind it is ADME, organism-based. More on the design: dose 10 mg/kg, route oral. An outline of the steps:
as §1

Data set [12] deals with Rattus norvegicus. The data set is described as follows: Analgesic activity in Sprague-Dawley rat chronic constriction injury model assessed as change in paw withdrawal latency at 10 mg/kg/day, po measured 7 days after drug treatment cessation (reference value: -2.68 +/-0.43 s). In kind it is functional.

The source of these data is ChEMBL document CHEMBL3526151, “Reversible disulfide formation of the glutamate carboxypeptidase II inhibitor E2072 results in prolonged systemic exposures in vivo” (Drug Metab Dispos, 2012).

SMILES strings stand for the structures.

`O=C(O)c1cccc(-c2cccc(CCS)c2C(=O)O)c1` yielded a Vd in [1] of 1.08 L/kg. Further, the remaining at 1 h, 10 µM in data set [2] and in data set [10] was greater than 90% each time. For the same molecule, the Cmax turned out to be 165 ng/g in [3] and 203 ng/g in [11]. Besides, in data set [4], the AUC(0-t) was determined as 1800 ng·h/mL. In addition, the clearance in data set [5] was 3 mL/min/kg. For the same molecule, the Tmax in [6] was 4.8 min; in data set [8], 6.6 min. For the same molecule, the AUC(0-inf) in data set [7] was 87000 ng·h/mL. In addition, the half-life in [9] was 244 min. Moreover, in data set [12], the Time was -1.53 s.

The Vd is a proportionality between amount in the body and measured concentration, not a real space. By Cmax is commonly meant the maximum level reached in the sampled fluid or tissue. For orientation: AUC(0-t) means exposure summed from dosing to a finite time, without extrapolation to infinity. The clearance is the volume of plasma or blood freed of the substance per unit of time. By Tmax is commonly meant the time from dosing to the highest level. A word on the AUC(0-inf): it is the area under the concentration-time curve extrapolated to infinity. One may read the half-life as the time in which the quantity being followed falls by half.
